Experimental data published in ChEMBL document CHEMBL2029280, “3-fluoro- and 3,3-difluoro-3,4-dideoxy-KRN7000 analogues as new potent immunostimulator agents: total synthesis and biological evaluation in human invariant natural killer T cells and mice” (2012).
Active and inactive are the calls of the source. The calls are words filed in the database; no cut-off is given here.

What was measured:
[1] = test system: MAD11; experiment: Activation of Hela cell expressing human CD1D-TCR in human MAD11 cells assessed as TH1-mediated TNFalpha secretion after 6 hrs relative to control; format: cell-based
Outline: (§1)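 Human CD1d-transduced HeLa or Namalwa cells, 30000/well, incubated overnight at 37 °C with graded glycolipid (DMSO), washed twice, then cocultured 6 h at 37 °C with 15000 Vα24+/Vβ11+ human iNKT cells in RPMI without IL-2. TNF-α in cell-free supernatant measured by WEHI 164 cytotoxicity (MTT). No-glycolipid background subtracted. Mean of triplicates; at least 3 experiments.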

[2] = test system: Namalwa; experiment: Activation of Namalwa cell expressing CD1D-TCR in human MAD11 cells assessed as TH1-mediated TNFalpha secretion after 6 hrs relative to control; format: cell-based; outline: as §1
[3] = test system: MAD11; experiment: Activation of Hela cell expressing human CD1D-TCR in human MAD11 cells assessed as TH1-mediated IFN-gamma secretion after 6 hrs by ELISA relative to KRN7000; format: cell-based
Outline: (§2)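 APCs (hCD1d-transduced HeLa or Namalwa) plated 30000/well, loaded overnight at 37 °C with glycolipid titration in DMSO, washed twice. Vα24/Vβ11-sorted human iNKT line (15000 cells, no IL-2) added for 6 h at 37 °C. Supernatant IFN-γ measured by ELISA. No-glycolipid background subtracted. Mean of triplicates, SD shown. KRN7000 reference; untransduced APCs as negative control.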

[4] = test system: Mus musculus; experiment: Induction of CD1D-TCR-dependent NKT cell activation in C57BL/6J mouse assessed as IL-4 production at 100 ug/kg, ip relative to KRN7000; format: functional
Outline: (§3)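 Female C57BL/6J mice, 6–8 weeks old, given 100 μg/kg glycolipid ip in 0.1 mL of 10% DMSO in 0.9% NaCl. Sera collected at several time points after injection; six mice per time point. Serum IFN-γ, IL-4 and TNF-α measured by ELISA. Time courses compared as area under the curve against KRN7000.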

[5] = test system: Mus musculus; experiment: Induction of CD1D-TCR-dependent NKT cell activation in C57BL/6J mouse assessed as IFN-gamma production at 100 ug/kg, ip relative to KRN7000; format: functional; outline: as §3
[6] = test system: Mus musculus; experiment: Induction of CD1D-TCR-dependent NKT cell activation in C57BL/6J mouse assessed as TNF-alpha production at 100 ug/kg, ip relative to KRN7000; format: functional; outline: as §3
[7] = test system: Namalwa; experiment: Activation of Namalwa cell expressing CD1D-TCR in human MAD11 cells assessed as TH2-mediated IL-13 secretion after 48 hrs by ELISA relative to KRN7000; format: functional, cell-based
Outline: (§4)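 The hCD1d-transduced HeLa or Namalwa presenting cells were plated at 7500/well and pulsed overnight at 37 °C with increasing glycolipid concentrations in DMSO, then washed. 15000 sorted human iNKT cells were added without IL-2 for 48 h at 37 °C. IL-13 in supernatant was measured by ELISA, minus background without glycolipid. Triplicate mean ± SD, with KRN7000 as reference.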

[8] = test system: MAD11; experiment: Activation of Hela cell expressing human CD1D-TCR in human MAD11 cells assessed as TH2-mediated IL-13 secretion after 48 hrs by ELISA relative to KRN7000; format: functional, cell-based; outline: as §4
[9] = test system: Namalwa; experiment: Activation of Namalwa cell expressing CD1D-TCR in human MAD11 cells assessed as TH1-mediated IFN-gamma secretion after 6 hrs by ELISA relative to KRN7000; format: cell-based; outline: as §2
[10] = test system: Mus musculus; experiment: Induction of CD1D-TCR-dependent NKT cell activation in C57BL/6J mouse assessed as ratio of IFNgamma/IL-4 production at 100 ug/kg, ip relative to KRN7000; format: functional
Outline: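 Female C57BL/6J mice, 6–8 weeks old, received 100 μg/kg ip in 0.1 mL of 10% DMSO/0.9% NaCl. Serial serum samples were taken, six mice per time point. IFN-γ and IL-4 were measured by ELISA, and the ratio of AUC IFN-γ to AUC IL-4 was computed.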

[11] = test system: Mus musculus; experiment: Induction of CD1D-TCR-dependent NKT cell activation in C57BL/6J mouse assessed as IFN-gamma production at 100 ug/kg, ip measured after 8 hrs relative to KRN7000; format: functional; outline: as §3

CCCCCCCCCCCCCCCCCCCCCCCCCC(=O)N[C@H](CCCCCCCCCCCCCCC)CO[C@H]1O[C@H](CO)[C@H](O)[C@H](O)[C@H]1O
Activity [1]: Active
Activity [2]: Active
Activity [3]: Active
Ratio [4]: 0.35
Activity [5]: 70%
Activity [6]: 40%
Activity [7]: Active
Activity [8]: Active
Activity [9]: Active
Ratio [10]: 1.86

CCCCCCCCCCCCCCCCCCCCCCCCCC(=O)N[C@@H](CO[C@H]1O[C@H](CO)[C@H](O)[C@H](O)[C@H]1O)C(F)(F)CCCCCCCCCCCCCCC
Activity [1]: Active
Activity [2]: Active
Activity [3]: Active
Ratio [4]: 0.35
Activity [6]: 32%
Activity [7]: Active
Activity [8]: Active
Activity [9]: Active
Ratio [10]: 1.31
Activity [11]: Active

CCCCCCCCCCCCCCCCCCCCCCCCCC(=O)N[C@@H](CO[C@H]1O[C@H](CO)[C@H](O)[C@H](O)[C@H]1O)[C@H](O)[C@H](O)CCCCCCCCCCCCCC
Activity [1]: Active
Activity [2]: Active
Activity [3]: Active
Activity [7]: Active
Activity [8]: Active
Activity [9]: Active

CCCCCCCCCCCCCCCCCCCCCCCCCC(=O)N[C@@H](CO[C@H]1O[C@H](CO)[C@H](O)[C@H](O)[C@H]1O)[C@H](F)CCCCCCCCCCCCCC
Activity [1]: Active
Activity [2]: Active
Activity [3]: Active
Ratio [4]: 0.35
Activity [6]: 23%
Activity [7]: Active
Activity [8]: Active
Activity [9]: Active
Ratio [10]: 0.78
Activity [11]: 30%
